Measurements taken from ChEMBL document CHEMBL1159381, “New Sesquiterpenes from Litsea verticillata” (J Nat Prod, 2003).

Key:
[1] = Cytotoxicity against GFP reporter gene expressing human HOG.R5 cells at 10 ug/mL; format: cell-based; details: in the assay text read “20 ug/mL” for “10 ug/mL”
Summary of the method: (§1)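 Run in parallel with the anti-HIV assay: HOG.R5 GFP reporter cultures given identical concentrations of test material but no virus; cell viability monitored after 4 days by combined microscopic and fluorometric measurement; CC50 derived.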

[2] = test system: Human immunodeficiency virus 1; assay: Antiviral activity against HIV1 3B in human HOG.R5 cells by GFP-based reporter gene assay; format: functional, organism-based; details: Human immunodeficiency virus 1, 3B
Summary of the method: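 HOG.R5 GFP reporter cells in microtiter wells infected with HIV-1 IIIB (2.5 ng/mL p24) in presence of test material; GFP fluorescence read after 4 days to quantify infectivity; IC50 derived.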

[3] = Cytotoxicity against GFP reporter gene expressing human HOG.R5 cells up to 20 ug/mL; format: cell-based; summary of the method: as §1
[4] = Cytotoxicity against GFP reporter gene expressing human HOG.R5 cells; format: cell-based; summary of the method: as §1

| SMILES | Activity [1] | IC50 [2] [µM] | Activity [3] | CC50 [4] [µM] |
| --- | --- | --- | --- | --- |
| C=C1CC[C@@H](O)[C@]2(C)CC[C@H](C(C)C)[C@@H](O)[C@H]12 | Non-toxic | 73.1 | Non-toxic |  |
| CC(=O)CC/C(=C/C1=C(C)CCC1=O)C(C)C [LITSEACHROMOLAEVANE B] | Non-toxic | 120 | Non-toxic |  |
| C=C1CC[C@H](C(C)(C)O)/C=C/[C@@H](C)CCC1=O [LITSEAGERMACRANE] |  | 27.5 |  | 63.4 |
